Among the data in ChEMBL document CHEMBL1150578, “Potent antiviral potamogetonyde and potamogetonol, new furanoid labdane diterpenes from Potamogeton malaianus” (J Nat Prod, 2001) are IC50 and MIC values, retold here.

In brackets after ≈: the same amount, converted by molar mass. Some results are limits rather than exact numbers.

For one experiment, the system named is Human alphaherpesvirus 1. Description: Antiviral activity against HSV1 infected in african green monkey Vero cells after 72 hrs by SRB assay. The format is functional, organism-based. The following applies: Human alphaherpesvirus 1, Vero. In a few lines: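 HSV-1 (30 PFU) added to wells with test samples (final 20–50 µg/mL), then Vero cells plated at 1 × 10^5 cells/mL. Vero cells grown in MEM with 10% heat-inactivated FBS and antibiotics. Incubated 72 h at 37 °C, 5% CO2. Cells then fixed and stained, and OD read at 510 nm. Acyclovir was the reference.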

The nature of experiment [1]: Cytotoxicity against Spodoptera frugiperda Sf9 cells after 24 hrs by MTT assay. The format is functional, cell-based. The following applies: Sf9, 24 h. In a few lines:
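Seeded 4 × 10^3 cells/well and left 48 h to attach. Exposed 24 h to 1:2 serial dilutions from 200 to 1.56 µg/mL (top dose in 1% DMSO) with penicillin/streptomycin. Then 24 h recovery in fresh medium. MTT 4 h, formazan dissolved in DMSO/glycine buffer pH 10.5, OD 570 nm. Four wells per point; IC50 by metabolic competence.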

The nature of experiment [2]: Cytotoxicity against Aedes albopictus C6/36 cells after 24 hrs by MTT assay. The format is functional, cell-based. The following applies: C6/36, 24 h. In a few lines: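 C6/36 cells in MEM with 10% FCS and 1.1 g/L Na2CO3, at 28 °C, antibiotic-free stock. Seeded 1.6 × 10^4 cells/well and left 48 h to attach. Exposed 24 h to 1:2 serial dilutions from 200 to 1.56 µg/mL (top dose in 1% DMSO) with penicillin/streptomycin. Then 24 h recovery in fresh medium. MTT 4 h, formazan dissolved in DMSO/glycine buffer pH 10.5, OD 570 nm. Four wells per point; IC50 by metabolic competence.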

Experiment [3] has as its system Mycobacterium tuberculosis. Description: Antimycobacterial activity against Mycobacterium tuberculosis H37Ra by microplate alamar blue assay. The format is functional.
The next experiment deals with KB. The experiment in a line: Cytotoxicity against human KB cells by SRB assay. The format is functional, cell-based.
Experiment [4] can be described thus: Cytotoxicity against human BC cells by SRB assay. The format is functional, cell-based.
A further experiment has as its system Vero. The experiment in a line: Cytotoxicity against african green monkey Vero cells by SRB assay. The format is cell-based. Particulars: Chlorocebus sabaeus.

For the compound `C=C1CC[C@@H]2[C@@]3(C)CCC[C@@]2(C(=O)OC3)[C@@H]1CC(=O)c1ccoc1`, the half-inhibitory concentration (IC50) was greater than 20 µg/mL with Human alphaherpesvirus 1; 26 µg/mL (≈ 79.2 µM) in experiment [1]; 72 µg/mL (≈ 219 µM) in experiment [2]; greater than 20 µg/mL with KB; greater than 20 µg/mL in experiment [4]; greater than 50 µg/mL in the experiment with Vero. Also, in experiment [3], the minimum inhibitory concentration (MIC) is 100 µg/mL (≈ 304 µM).

In the experiment with Human alphaherpesvirus 1, `Nc1nc2c(ncn2COCCO)c(=O)[nH]1` [ACYCLOVIR] showed an IC50 of 2 µg/mL (≈ 8.88 µM).

For `Cc1c2ccncc2c(C)c2c1[nH]c1ccccc12` [ELLIPTECINE], the IC50 was found to be 0.1 µg/mL (≈ 0.406 µM) with KB, 0.1 µg/mL (≈ 0.406 µM) in experiment [4] and 0.4 µg/mL (≈ 1.62 µM) with Vero.

In turn, `NNC(=O)c1ccncc1` [ISONIAZID] showed a minimum inhibitory concentration (MIC) in experiment [3] of 0.04 µg/mL (≈ 0.292 µM).

Regarding `NC[C@H]1O[C@H](O[C@H]2[C@H](O)[C@@H](O[C@H]3O[C@H](CO)[C@@H](O)[C@H](N)[C@H]3O)[C@H](N)C[C@@H]2N)[C@H](O)[C@@H](O)[C@@H]1O.O=S(=O)(O)O` [KANAMYCIN SULFATE], it took 2 µg/mL to inhibit growth in experiment [3] (MIC).

Turning to `CO[C@@]12[C@H](COC(N)=O)C3=C(C(=O)C(C)=C(N)C3=O)N1C[C@@H]1N[C@@H]12` [MITOMYCIN], the IC50 in experiment [1] and in experiment [2] was 3 µg/mL (≈ 8.97 µM) in each case.

`C=C1CC[C@@H]2[C@@]3(C)CCC[C@@]2(C(=O)OC3)[C@@H]1CCc1ccoc1` [POTAMOGETONIN]: the 50% inhibitory concentration (IC50) in the experiment on Human alphaherpesvirus 1 was greater than 20 µg/mL; in experiment [1], 15 µg/mL (≈ 47.7 µM); in experiment [2] it was 22 µg/mL (≈ 70 µM); in the experiment on KB it was greater than 20 µg/mL; in experiment [4], greater than 20 µg/mL; with Vero, greater than 50 µg/mL. Also, in experiment [3], the MIC was found to be 100 µg/mL (≈ 318 µM).

Take `C=C1CC[C@@H]2[C@](C)(COC(C)=O)CCC[C@@]2(CO)[C@@H]1CCc1ccoc1` [POTAMOGETONOL]: the IC50 in the experiment on Human alphaherpesvirus 1 is 3 µg/mL (≈ 8.32 µM); in experiment [1], 23 µg/mL (≈ 63.8 µM); in experiment [2] it was 43 µg/mL (≈ 119 µM); in the experiment with KB it was greater than 20 µg/mL; in experiment [4], greater than 20 µg/mL; with Vero, 28 µg/mL (≈ 77.7 µM). The compound also gave an MIC in experiment [3] of 50 µg/mL (≈ 139 µM).

Turning to `C=C1CC[C@@H]2[C@](C)(COC(C)=O)CCC[C@@]2(C=O)[C@@H]1CCc1ccoc1` [POTAMOGETONYDE], the half-inhibitory concentration (IC50) in the experiment with Human alphaherpesvirus 1 was 8 µg/mL (≈ 22.3 µM); in experiment [1], 11 µg/mL (≈ 30.7 µM); in experiment [2], 30 µg/mL (≈ 83.7 µM); in the experiment with KB it was greater than 20 µg/mL; in experiment [4] it was greater than 20 µg/mL; in the experiment with Vero, 31 µg/mL (≈ 86.5 µM). Also, 100 µg/mL (≈ 279 µM) was the least that counted as inhibitory in experiment [3] (MIC).
